Bioassay records from PubChem.
PTK2B oligo ant – antagonists of Pyk2 self-association, primary screen, Q293 cells, FERM NanoBiT luminescence, HTS | Protein-tyrosine kinase 2-beta (Homo sapiens), Q14289 | stronger effect = lower value | z-score (the deposit names both 25 µM and 10 µM) | actives 0.83% (n = 99,000) | AID 1347419, 2020;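 active = Z-score of -3 or lower, scaled per plate to the spread of control and sample wells; inactive = z-score above -3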;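 note: negative z-score means lost luminescence so less FERM oligomerization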
RORa activator – activators of orphan receptor RORA, primary screen, cell-based, luminescence. Nuclear receptor ROR-alpha (Homo sapiens), P35398. CHO-K1 Gal4-RORA LBD luciferase reporter; percent increase over mock-subtracted basal signal. activation, % at 10 µM. actives 1.5% (n = 65,000). AID 560, 2006;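 active = activation above the mean of all tested compounds plus 3 SD, cut at about 49% in these data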;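 note: 0% = DMSO-treated RORA cells and 100% = added signal equal to DMSO minus mock-transfected cells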
ERa coact pot – enhancers of ERα–SRC-1 coactivator binding, primary screen, biochemical, TR-FRET, ERα LBD, low estradiol; coactivator binding (% of control), % at 25.6 µM; AID 639, 2007; Estrogen receptor (Homo sapiens), P03372; actives 1.3% (n = 86,000); TR-FRET ERalpha-LBD/SRC-Cy5 coactivator binding, 2 h; 100 = basal binding, no effect; in the data active = activity above about 200%;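 note: binding measured in presence of low estradiol as agonist stimulus; 0% = peptide alone without receptor and 100% = receptor with peptide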
SF1 activator – activators of human SF-1, primary screen, cell-based, CHO-K1, Gal4-SF-1 LBD, luciferase luminescence; Steroidogenic factor 1 (Homo sapiens), Q13285; CHO-K1 Gal4-SF-1 LBD luciferase reporter; % increase over DMSO SF-1-specific signal; activation, % at 10 µM; actives 1.9% (n = 65,000);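 active = activation above the mean activation of all tested compounds plus 3 SD, cut at about 50% in these data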
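Assay system: CHO-K1 cells co-transfected with Gal4 DBD–human SF-1 LBD, 5xGal4 luciferase reporter; doses: 10 µM only; incubation: 20 h compound exposure at 37 °C after 1 h cell settling; signal: luciferase light emission; evaluation: percent activation versus DMSO; repeats: one test per compound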
ERa SRC1 inh – ERα–SRC-1 coactivator interaction inhibitors, primary screen, biochemical, TR-FRET, ERα LBD, estradiol-bound | Estrogen receptor (Homo sapiens), P03372 | TR-FRET ER-alpha LBD / SRC-1 peptide | inhibition, % at 25.6 µM | actives 1.7% (n = 86,000) | AID 629, 2007; in the data active = inhibition above about 50%;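 note: 0% = receptor plus peptide control and 100% = peptide only without receptor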
ERb SRC1 inh – inhibitors of ERβ-SRC1 coactivator interaction, primary screen, biochemical, TR-FRET, ERβ LBD, SRC-1 peptide. inhibition, % at 25.6 µM. TR-FRET ER-beta LBD / SRC1-Cy5 peptide binding; receptor agonist-loaded with 1 µM estradiol. actives 1.3% (n = 86,000). Estrogen receptor beta (Homo sapiens), Q92731;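 active = compounds whose percent inhibition of the receptor-coactivator binding signal exceeds about 50% in the single-dose screen, limit read from the data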;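 note: 0% = receptor plus peptide wells without compound and 100% = peptide-only wells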
Target sequence (Q92731 whole entry, looked up, the tested form may be a part): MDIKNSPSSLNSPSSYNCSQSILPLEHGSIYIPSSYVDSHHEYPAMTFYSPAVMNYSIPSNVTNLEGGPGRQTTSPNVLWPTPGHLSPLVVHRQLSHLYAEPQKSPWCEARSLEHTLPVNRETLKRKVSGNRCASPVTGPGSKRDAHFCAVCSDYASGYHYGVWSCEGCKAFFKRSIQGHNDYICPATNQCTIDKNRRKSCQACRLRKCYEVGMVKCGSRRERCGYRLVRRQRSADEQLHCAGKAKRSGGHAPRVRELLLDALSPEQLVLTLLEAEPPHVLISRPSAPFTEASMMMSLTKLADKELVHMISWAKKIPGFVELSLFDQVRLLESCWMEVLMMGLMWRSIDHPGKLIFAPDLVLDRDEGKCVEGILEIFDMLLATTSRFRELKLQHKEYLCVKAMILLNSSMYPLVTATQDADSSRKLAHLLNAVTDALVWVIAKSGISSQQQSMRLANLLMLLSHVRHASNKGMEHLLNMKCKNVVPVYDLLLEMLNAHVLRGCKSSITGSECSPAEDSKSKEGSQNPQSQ
Active calls of the source: *; · = no result shown; [ ] = another dose, or the depositor's remark. In the library only some 4.8% were active in any assay of this set; here they are far more common.

SMILES | PTK2B oligo ant | RORa activator | ERa coact pot | SF1 activator | ERa SRC1 inh | ERb SRC1 inh
COC(=O)c1cc(S(=O)(=O)n2nc(C)c(Br)c2C)c(Cl)cc1Cl | 0.9 | · | 113 | · | -7 | 6
CC(C)CC(=O)Nc1cc(NC(=O)CC(C)C)cc(C(=O)NC(C)(C)C)c1 | -0.69 | · | 102 | · | 3 | 1
CCN(CC(=O)Nc1ccc2c(c1)OCCO2)c1nc(-c2cccnc2)nc2ccccc12 | -0.79 | -21 | 77 | 9 | 19 | 27
Cc1ccc(-n2nnnc2-c2cnc3ccc(Cl)cc3c2-c2ccccc2)cc1 | -0.77 | · | · | · | · | ·
Cc1ccc(-c2cc(C(=O)Nc3ccc4c(c3)OCCO4)c3ccccc3n2)cc1 | -1.8 | · | · | · | · | ·
O=C(CSc1nnc2ccccn12)c1ccc2c(c1)OCCO2 | -0.84 | 51* | 98 | 64* | 17 | -1
Cc1ccc(S(=O)(=O)Cc2ccc(C(=O)N3CCc4ccccc4C3)o2)cc1 | · | · | 50 | · | 78*[fluorescence artefact?] | 76*
CN1/C(=C\C(=O)COC(=O)Cn2nnc(-c3ccccc3)n2)C(C)(C)c2ccccc21 | 0.7 | 24 | 292* | 1 | -3 | -3
Cc1ccc(=O)n(C(C(=O)NCc2ccco2)C(=O)c2ccc(F)cc2)c1 (configuration not stated) | -0.08 | -6 | 89 | 7 | 5 | 5
O=c1cc(CSc2nnnn2-c2ccccc2)nc(Nc2ccc(F)cc2)[nH]1 | -1.4 | · | 373* | · | 53* | 32
CCOc1cc(C(=O)OCC(=O)NCc2ccco2)cc(OCC)c1OCC | 1.4 | -10 | 80 | 7 | 57*[fluorescence artefact?] | 45
CN(C)C(=O)CSc1nnc2sc3ccccc3n12 | 0.4 | -2 | · | 4 | · | ·
O=C(CCCNS(=O)(=O)c1cccc2nsnc12)NC1CCCCC1 | 0.44 | -13 | 94 | 10 | 2 | 3
CCOC(=O)c1cccc(NC(=O)c2cc3sccc3n2C)c1 | -1.2 | 36 | 128 | 55* | 4 | 4
CC(OC(=O)c1cc(=O)[nH]c2ccccc12)c1ccccc1 (configuration not stated) | -4* | 37 | 84 | 31 | 14 | 30
S=C(NN=C(C1CC1)C1CC1)Nc1ccccc1 | -0.57 | · | 101 | · | -5 | -8
O=C1Nc2ccccc2C12OCCS2 (configuration not stated) | · | 5 | 96 | -6 | -5 | 54*
CCOC(=O)c1n[nH]c2ccccc12 | 0.68 | -1 | 125 | 14 | 2 | 0
CC(=O)Nc1ccc(S(=O)(=O)NCc2ccc3c(c2)cc(C)n3C)cc1 | · | -9 | 81 | 5 | 13 | 40
O=S(=O)(Nc1cccnc1)c1ccc(Cl)c(C(F)(F)F)c1 | -1.4 | -4 | 106 | -4 | 20 | 14
Brc1ccc(-c2nc(-c3ccccc3)no2)o1 | 0.02 | 68* | 93 | 63* | 0 | 3
COC(=O)Nc1c(-c2ccccc2)nc2ccccn12 | -0.05 | -1 | 106 | -24 | -20 | -8
CC(C)(C)NC(=O)Nc1ccc2nccnc2c1 | 0.34 | 90* | 87 | 49 | 4 | 2
O=S(=O)(c1cccc(-c2nnc(SCc3nc4ccccc4s3)o2)c1)N1CCOCC1 | -1.3 | 41 | 122 | 46 | -7 | 9
O=c1[nH]c2cc3c(cc2cc1C(c1nnnn1C1CCCC1)N1CCCc2ccccc21)OCCO3 (configuration not stated) | 0.16 | -8 | 114 | 13 | 6 | 2
SMILES | PTK2B oligo ant | RORa activator | ERa coact pot | SF1 activator | ERa SRC1 inh | ERb SRC1 inh
O=C(NCc1ccco1)C1Cc2ccccc2CN1S(=O)(=O)c1ccccc1F (configuration not stated) | -0.26 | 11 | 202*[fluorescence artefact?] | 8 | 49 | 40
c1ccc(-n2ncc3c(NCc4cccnc4)ncnc32)cc1 | -0.85 | 52* | 103 | 41 | 4 | -3
N#CCCCn1c(-c2ccccc2)noc1=O | 1.9 | -4 | 103 | 4 | -11 | 8
CCC(C)c1ccc(NC(=O)COc2c(F)c(F)c(C(F)(F)F)c(F)c2F)cc1 (configuration not stated) | -1.8 | · | · | · | · | ·
Fc1ccccc1CSc1nc2ncccc2[nH]1 | -0.5 | 34 | · | 51* | · | ·
Cc1onc(-c2ccccc2Cl)c1C(=O)NCc1ccccn1 | -0.21 | -14 | 112 | -6 | -5 | -1
c1coc(C2Nc3ccccc3-c3nc4ccccc4n32)c1 (configuration not stated) | -1.5 | 71* | 77 | 76* | 21 | 29
O=C(Nc1nc(-c2ccncc2)cs1)c1ccco1 | 0.15 | 12 | -1 | 10 | 98*[fluorescence artefact?] | 49
CCOc1cc(C(=O)CCC(=O)OCC(=O)N2c3ccccc3NC(=O)C2(C)C)ccc1O | 0.36 | · | · | · | · | ·
O=C(CN1C(=O)NC2(CCCc3ccccc32)C1=O)N1CCN(C(=O)c2ccco2)CC1 (configuration not stated) | 0.2 | -5 | 129 | -17 | 5 | 4
O=C(O)Cc1ccc(NC(=O)C2CC=CCC2C(=O)O)cc1 (configuration not stated) | · | -12 | 234* | -3 | -18 | -21
COc1ccc2c(c1)c(=O)oc1cc3oc(C)c(C)c3cc12 | · | · | 72 | · | 67* | 57*
CCOc1cc(/C=C2/C(=N)N3C=CSC3=NC2=O)ccc1OCCCOc1ccccc1C | 0.33 | · | 79 | · | 38 | 33
CCOC(=O)c1c2c(n(C)c1COC)C(=O)C(=O)c1ccc(Br)cc1-2 | · | · | 57 | · | 85* | 33
Cc1cc(C(=O)O)ccc1-n1c(C)ccc1C | · | -17 | 22 | -6 | 57* | 49
CCOc1cc2[nH]c(=O)n(CCC(=O)N3CCN(c4ccccc4OC)CC3)c(=O)c2cc1OCC | -0.15 | 0 | 102 | -3 | -4 | 1
CCCOc1ccc(/C(O)=C2/C(=O)C(=O)N(CCN(C)C)C2c2ccncc2)cc1 (configuration not stated) | 0.45 | -16 | 91 | -7 | 0 | 17
CCCNC(=O)c1ccc(SC)cc1OC | -0.1 | -4 | 90 | -1 | 1 | -6
O=C(CCN1C(=O)c2ccccc2C1=O)Nc1ccc(-c2cn3ccsc3n2)cc1 | -0.18 | 18 | 103 | 65* | -9 | -3
Clc1cccc2sc(-c3nnc(-c4ccccc4)o3)c(Cl)c12 | -0.24 | · | 109 | · | -2 | -5
O=C(CN1C(=O)C2CC=CCC2C1=O)Nc1ccc(S(=O)(=O)NC2=NCCCCC2)cc1 (configuration not stated) | -0.08 | -4 | 96 | 7 | -1 | 4
OC1(c2cccc(C(F)(F)F)c2)CCNCC1 | 0.29 | 4 | 86 | -18 | 16 | 70*[fluorescence artefact?]
CCC(=O)Oc1c(-c2ccccc2)c2nc3ccccc3nc2c2ccccc12 | · | · | 221*[fluorescence artefact?] | · | 39 | 47
Cc1cc(C(=O)Nc2sc3c(c2C#N)CCC3)no1 | 0 | 60* | 40 | 116* | 53*[fluorescence artefact?] | 64*
